ChEMBL document CHEMBL1123347, “Topical nonsteroidal antipsoriatic agents. 1. 1,2,3,4-Tetraoxygenated naphthalene derivatives” (J Med Chem, 1986)

Experiments:
[1] = Partition coefficient (logP); assay type: physicochemical; details: octanol/water
How it was run: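 Lipophilicity (log P) measured by 1-octanol-coated reversed-phase HPLC. The mobile phase is pH 7.4 PBS saturated with 1-octanol, run on RP-18 or C-18 packing. A second system is linked to the first through overlapping series. For the most lipophilic analogues that could not be detected, log P is calculated from Free-Wilson-derived substituent constants assuming additivity.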

[2] = Statistical significance, p values as compared to positive control by students t-test; NS=Not significant; assay type: ADME
How it was run: (§1)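 Same arachidonic acid ear-edema model: 2 mg total topical dose in acetone, given 60 min before arachidonic acid, with 8 animals per group. Edema is measured by ear plug weight 1 h after arachidonic acid. p values come from Student's t-test against the concurrent arachidonic acid positive control. Thresholds are given as + (≤0.05) and so on.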

[3] = tested on: Mus musculus; assay: Compound was tested for inhibition of arachidonic acid induced mouse ear edema at 2 mg of dose; assay type: functional
How it was run: (§2)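 Mouse ear edema induced by arachidonic acid (dissolved in acetone at 100 mg/mL). Test agent is applied topically in acetone, 2 mg/0.02 mL per total dose, 60 min before arachidonic acid. Ear edema is read 1 h later as the weight gain of an 8-mm-diameter ear plug. It is compared with acetone-only and arachidonic acid-only controls run in the same experiment. n = 8 per group; percent inhibition is reported as mean.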

[4] = Statistical significance (p value) compared to positive control by Students t-test; assay type: ADME; how it was run: as §1
[5] = tested on: Mus musculus; assay: Compound was tested for inhibition of arachidonic acid induced mouse ear edema at 2 mg of dose; I=Insoluble; assay type: functional, organism-based; how it was run: as §2
[6] = Statistical significance, p values as compared to positive control by students t-test; I=Insoluble; assay type: ADME; how it was run: as §1

| logP [1] | Significance [2] | Significance [4] | Significance [6] | Significance ([4]; read-out: Significance) | SMILES | Inhibition [3] [%] | inhibition [5] |
| --- | --- | --- | --- | --- | --- | --- | --- |
| 7.6 | Not Active |  |  |  | CCCOc1c(OCCC)c(OC(=O)CCC)c2cc(Cl)ccc2c1OC(=O)CCC | 2 |  |
| 2.43 |  | <= 0.01 |  |  | COc1c(OC)c(OC(C)=O)c2c(OC)cccc2c1OC(C)=O | 47 |  |
| 7.7 | Not Active |  |  |  | CC(C)C(=O)Oc1c(Oc2ccccc2)c(Oc2ccccc2)c(OC(=O)C(C)C)c2cc(Cl)ccc12 | 0 |  |
| 7.5 |  | <= 0.01 |  |  | CCCOc1c(OCCC)c(OC(=O)C(C)C)c2cc(Cl)ccc2c1OC(=O)C(C)C | 28 |  |
| 2.39 |  | <= 0.05 |  |  | COc1c(OC)c(OC(C)=O)c2ccccc2c1OC(C)=O | 19 |  |
| 5.9 |  | <= 0.01 |  |  | CCCCOc1c(OCCCC)c(OC(C)=O)c2cc(Cl)ccc2c1OC(C)=O | 23 |  |
| 5.8 |  |  | Insoluble |  | CCC(=O)Oc1c(Oc2ccccc2)c(Oc2ccccc2)c(OC(=O)CC)c2ccccc12 |  | Insoluble |
| 5.2 |  | <= 0.001 |  |  | CCOc1c(OCC)c(OC(=O)CC)c2cc(Cl)ccc2c1OC(=O)CC | 50 |  |
| 4.64 |  | <= 0.001 |  |  | CCCC(=O)Oc1c(OC)c(OC)c(OC(=O)CCC)c2ccccc12 | 59 |  |
| 6.1 | Not Active |  |  |  | COc1c(OC)c(OC(=O)C(C)(C)C)c2c(Cl)cccc2c1OC(=O)C(C)(C)C | 6 |  |
| 5.2 |  | <= 0.001 |  |  | CCCOc1c(OCCC)c(OC(C)=O)c2cc(Cl)ccc2c1OC(C)=O | 50 |  |
| 7.9 |  | <= 0.001 |  |  | CC(C)Oc1c(OC(C)C)c(OC(=O)C(C)(C)C)c2cc(Cl)ccc2c1OC(=O)C(C)(C)C | 26 |  |
| 3.14 |  | <= 0.001 |  |  | COc1c(OC)c(OC(C)=O)c2cc(C)c(C)cc2c1OC(C)=O | 19 |  |
| 4.61 |  | <= 0.001 |  |  | COc1c(OC)c(OC(=O)C(C)C)c2ccccc2c1OC(=O)C(C)C | 53 |  |
| 2 | Not Active |  |  |  | COc1c(OC)c(OC(C)=O)c2c(NC(C)=O)cccc2c1OC(C)=O | 6 |  |
| 8.7 |  |  |  |  | CC(C)(C)C(=O)Oc1c(Oc2ccccc2)c(Oc2ccccc2)c(OC(=O)C(C)(C)C)c2cc(Cl)ccc12 |  | Insoluble |
| 3.44 |  | <= 0.01 |  |  | CCC(=O)Oc1c(OC)c(OC)c(OC(=O)CC)c2ccccc12 | 33 |  |
| 2.51 |  | <= 0.01 |  |  | COc1c(OC)c(OC(C)=O)c2c(C#N)cccc2c1OC(C)=O | 24 |  |
| 5 | Not Active |  |  |  | COc1c(OC)c(OC(=O)C(C)C)c2c(C)cccc2c1OC(=O)C(C)C | 12 |  |

| logP [1] | Significance [2] | Significance [4] | Significance [6] | Significance ([4]; read-out: Significance) | SMILES | Inhibition [3] [%] | inhibition [5] |
| --- | --- | --- | --- | --- | --- | --- | --- |
| 3.39 |  | <= 0.001 |  |  | COc1c(OC)c(OC(C)=O)c2cc(Br)ccc2c1OC(C)=O | 42 |  |
| 6.4 |  | <= 0.001 |  |  | CCCOc1c(OCCC)c(OC(=O)CC)c2cc(Cl)ccc2c1OC(=O)CC | 30 |  |
| 6.5 | Not Active |  |  |  | COc1c(OC)c(OC(=O)C(C)(C)C)c2cc(C)c(C)cc2c1OC(=O)C(C)(C)C | 6 |  |
| 7.7 | Not Active |  |  |  | CCCC(=O)Oc1c(Oc2ccccc2)c(Oc2ccccc2)c(OC(=O)CCC)c2cc(Cl)ccc12 | -5 |  |
| 3.9 |  | <= 0.01 |  |  | CCC(=O)Oc1c(OC)c(OC)c(OC(=O)CC)c2c(C)cccc12 | 24 |  |
| 6.6 | Not Active |  |  |  | CCC(=O)Oc1c(Oc2ccccc2)c(Oc2ccccc2)c(OC(=O)CC)c2cc(Cl)ccc12 | -15 |  |
| 3.16 | Not Active |  |  |  | COc1c(OC)c(OC(C)=O)c2c(Cl)cccc2c1OC(C)=O | 11 |  |
| 2.39 |  | <= 0.001 |  |  | COc1ccc2c(OC(C)=O)c(OC)c(OC)c(OC(C)=O)c2c1 | 53 |  |
| 4.3 |  | <= 0.001 |  |  | CCC(=O)Oc1c(OC)c(OC)c(OC(=O)CC)c2cc(Cl)ccc12 | 49 |  |
| 3.9 |  | <= 0.001 |  |  | CCC(=O)Oc1c(OC)c(OC)c(OC(=O)CC)c2cc(C)ccc12 | 39 |  |
| 4.2 |  | <= 0.001 |  |  | COc1c(OC)c(OC(C)=O)c2c(Sc3ccccc3)cccc2c1OC(C)=O | 42 |  |
| 6.7 |  | <= 0.05 |  |  | COc1c(OC)c(OC(=O)c2ccccc2)c2cc(Cl)ccc2c1OC(=O)c1ccccc1 | 18 |  |
| 6.6 | Not Active |  |  |  | COc1c(OC)c(OC(=O)C(C)(C)C)c2cc(Cl)ccc2c1OC(=O)C(C)(C)C | 11 |  |
| 5.3 |  | <= 0.001 |  |  | COc1c(OC)c(OC(=O)C(C)C)c2cc(C)c(C)cc2c1OC(=O)C(C)C | 21 |  |
| 6.4 |  | <= 0.05 |  |  | CCOc1c(OCC)c(OC(=O)C(C)C)c2cc(Cl)ccc2c1OC(=O)C(C)C | 11 |  |
| 5.6 |  | <= 0.01 |  |  | COc1c(OC)c(OC(=O)C(C)(C)C)c2c(OC)cccc2c1OC(=O)C(C)(C)C | 29 |  |
| 3.44 |  | <= 0.001 |  |  | CCC(=O)Oc1c(OC)c(OC)c(OC(=O)CC)c2c(OC)cccc12 | 57 |  |
| 2.86 |  | <= 0.001 |  |  | COc1c(OC)c(OC(C)=O)c2cc(C)ccc2c1OC(C)=O | 40 |  |
| 7.4 |  | <= 0.001 |  |  | CCOc1c(OCC)c(OC(=O)C(C)(C)C)c2cc(Cl)ccc2c1OC(=O)C(C)(C)C | 19 |  |

| logP [1] | Significance [2] | Significance [4] | Significance [6] | Significance ([4]; read-out: Significance) | SMILES | Inhibition [3] [%] | inhibition [5] |
| --- | --- | --- | --- | --- | --- | --- | --- |
| 2.75 |  | <= 0.001 |  |  | COc1c(OC)c(OC(C)=O)c2cc(F)ccc2c1OC(C)=O | 40 |  |
| 5.4 | Not Active |  |  |  | CCCC(=O)Oc1c(OC)c(OC)c(OC(=O)CCC)c2cc(C)c(C)cc12 | 14 |  |
| 6.1 | Not Active |  |  |  | COc1c(OC)c(OC(=O)C(C)(C)C)c2c(C)cccc2c1OC(=O)C(C)(C)C | 10 |  |
| 4.2 |  | <= 0.001 |  |  | CCC(=O)Oc1c(OC)c(OC)c(OC(=O)CC)c2cc(C)c(C)cc12 | 26 |  |
| 5.4 | Not Active |  |  |  | COc1ccc2c(OC(=O)C(C)(C)C)c(OC)c(OC)c(OC(=O)C(C)(C)C)c2c1 | 3 |  |
| 8.5 |  | <= 0.05 |  |  | CCCOc1c(OCCC)c(OC(=O)C(C)(C)C)c2cc(Cl)ccc2c1OC(=O)C(C)(C)C | 16 |  |
| 2.28 | Not Active |  |  |  | COc1c(OC)c(OC(C)=O)c2cc(C#N)ccc2c1OC(C)=O | 7 |  |
| 6.1 | Not Active |  |  |  | COc1c(OC)c(OC(=O)C(C)(C)C)c2cc(C)ccc2c1OC(=O)C(C)(C)C | 11 |  |
| 5.69 | Not Active |  |  |  | COc1c(OC)c(OC(=O)C(C)(C)C)c2ccccc2c1OC(=O)C(C)(C)C | 0 |  |
|  | Not Active |  |  |  | CSc1c(SC)c(OC(C)=O)c2cc(Cl)ccc2c1OC(C)=O | -2 |  |
| 5.6 | Not Active |  |  |  | CC(=O)Oc1c(Oc2ccccc2)c(Oc2ccccc2)c(OC(C)=O)c2cc(Cl)ccc12 | 5 |  |
| 5.5 |  | <= 0.001 |  |  | CCCC(=O)Oc1c(OC)c(OC)c(OC(=O)CCC)c2cc(Cl)ccc12 | 58 |  |
| 4 |  | <= 0.001 |  |  | CCOc1c(OCC)c(OC(C)=O)c2cc(Cl)ccc2c1OC(C)=O | 38 |  |
| 5.4 |  | <= 0.01 |  |  | COc1c(OC)c(OC(=O)C(C)C)c2cc(Cl)ccc2c1OC(=O)C(C)C | 23 |  |
| 2.8 |  |  |  | < 0.001 | COc1c(OC)c(OC(C)=O)c2c(C)cccc2c1OC(C)=O | 22 |  |
| 8.7 | Not Active |  |  |  | O=C(Oc1c(Oc2ccccc2)c(Oc2ccccc2)c(OC(=O)c2ccccc2)c2cc(Cl)ccc12)c1ccccc1 | -1 |  |
| 5.8 | Not Active |  |  |  | CCC(=O)Oc1c(OC(C)C)c(OC(C)C)c(OC(=O)CC)c2cc(Cl)ccc12 | 16 |  |
| 3.28 |  | <= 0.01 |  |  | CCC(=O)Oc1c(OC)c(OC)c(OC(=O)CC)c2cc(OC)ccc12 | 49 |  |
| 4.6 |  | <= 0.001 |  |  | CC(=O)Oc1c(OC(C)C)c(OC(C)C)c(OC(C)=O)c2cc(Cl)ccc12 | 19 |  |
